The source made the active and inactive calls. The rule behind the calls is not given here.

The target of experiment [1] is T1, Prothrombin (Homo sapiens, UniProt P00734). The experiment in a line: Inhibition of human alpha-thrombin assessed as spectrozyme TH hydrolysis after 10 mins by spectrophotometric analysis. A digest of the protocol:
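Human α-thrombin (~5 nM initial) preincubated 10 min with inhibitor (4 μg/ml to 5 mg/ml stocks) at 25 °C. Buffer: 20 mM Tris-HCl pH 7.4, 100 mM NaCl, 2.5 mM CaCl2, 0.1% PEG 8000. Fractional residual activity fitted to logistic equation (Hill slope fixed at 1) for IC50 and efficacy ΔY.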

The target of experiment [2] is T1, Prothrombin. The experiment is described as follows: Non-competitive inhibition of human alpha-thrombin assessed as spectrozyme TH hydrolysis at 1.5 to 30 uM by Michaelis-Menten equation analysis. A digest of the protocol:
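Spectrozyme TH (10 to 600 μM) hydrolysed by 5–10 nM human thrombin at fixed inhibitor levels (0–30 μM) in 20 mM Tris-HCl pH 7.4, 37 °C. Initial rate taken from linear A405 rise with under 10% substrate consumption. KM and VMAX obtained by fitting the Michaelis-Menten equation.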

Experiment [3] deals with Plasma. The experiment is described as follows: Anticoagulant activity in human plasma assessed as concentration required to double the activated partial thromboplastin time. In kind it is functional.
Experiment [4] relates to Plasma. The experiment in a line: Anticoagulant activity in human plasma assessed as concentration required to double the prothrombin time. In kind it is functional. A digest of the protocol:
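One-stage recalcification PT on a fibrometer. 10 μL inhibitor brought to 100 μL with citrated human plasma, incubated 30 s at 37 °C, then 200 μL prewarmed thromboplastin added and clotting time recorded. Deionized water gave baseline clotting time. Duplicates; concentration doubling PT read from clotting time versus concentration.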

Regarding `COCCOC(=O)c1c(C)oc2cc(OC)c(OS(=O)(=O)O)cc12`, in experiment [1] (read-out: IC50), the IC50 was over 2000 µM.
As for `CCOC(=O)c1c(C)oc2cc(OC)c(OCc3oc4cc(OC)c(OS(=O)(=O)[O-])cc4c3C(=O)OCC)cc12.[Na+]`, in experiment [2], the inhibition result was “Active”. Further, the 2aPTT in experiment [3] is 740 µM. The 2PT in experiment [4] worked out at 2100 µM. Besides, the IC50 in experiment [1] (read-out: IC50) worked out at 60 µM.
Consider `COc1cc2oc(C)c(C(=O)N3CCOCC3)c2cc1OCc1oc2cc(OC)c(OS(=O)(=O)[O-])cc2c1C(=O)N1CCOCC1.[Na+]`, for which the 2aPTT in experiment [3] is over 1000 µM. The IC50 in experiment [1] (read-out: IC50) was over 7100 µM.
For the compound `CCOC(=O)c1c(C)oc2cc(OCc3oc4cc(OC)c(OS(=O)(=O)O)cc4c3C(=O)OCC)c(OS(=O)(=O)O)cc12`, the IC50 in experiment [1] (read-out: IC50) was 764 µM; in experiment [1] (read-out: pIC50 (converted)) it was 759 µM.
Take `CCOC(=O)c1c(CN2CCOCC2)oc2cc(OC)c(OS(=O)(=O)O)cc12`: the IC50 in experiment [1] (read-out: IC50) is over 7000 µM.
Consider `CCOC(=O)c1c(C)oc2cc(OC)c(OCc3oc4cc(OS(=O)(=O)O)c(OS(=O)(=O)O)cc4c3C(=O)OCC)cc12`, for which the IC50 in experiment [1] (read-out: IC50) was 365 µM; in experiment [1] (read-out: pIC50 (converted)) it was 363 µM.
Take `COc1cc2oc(C)c(C(=O)OC(C)(C)C)c2cc1OCc1oc2cc(OC)c(OS(=O)(=O)[O-])cc2c1C(=O)OC(C)(C)C.[Na+]`: the 2aPTT in experiment [3] is 355 µM. The IC50 in experiment [1] (read-out: IC50) is 7.3 µM; in experiment [1] (read-out: pIC50 (converted)), 7.24 µM.
For `CCOC(=O)c1c(C)oc2cc(OCC)c(OCc3oc4cc(OCC)c(OS(=O)(=O)[O-])cc4c3C(=O)OCC)cc12.[Na+]`, the 2aPTT in experiment [3] was 530 µM. The IC50 in experiment [1] (read-out: IC50) worked out at 121 µM.
For `CCOC(=O)c1c(C)oc2cc(OC(=O)c3ccc(OC)cc3)c(OS(=O)(=O)[O-])cc12.[Na+]`, in experiment [3], the 2aPTT turned out to be 1250 µM. The 2PT in experiment [4] is 1200 µM. Further, the IC50 in experiment [1] (read-out: IC50) was determined as 520 µM.
On to `C=CCOC(=O)c1c(C)oc2cc(OC)c(OS(=O)(=O)O)cc12`, for which the IC50 in experiment [1] (read-out: IC50) was over 3000 µM.
For `COc1cc2oc(C)c(C(=O)N3CCCCC3)c2cc1OS(=O)(=O)O`, in experiment [1] (read-out: IC50), the IC50 was over 2000 µM.
Consider `COc1cc2oc(C)c(C(=O)O)c2cc1OCc1oc2cc(OC)c(OS(=O)(=O)[O-])cc2c1C(=O)O.[Na+]`, for which, in experiment [3], the 2aPTT was over 1000 µM. Also, in experiment [1] (read-out: IC50), the IC50 was found to be 374 µM.
With `CCOC(=O)c1c(C)oc2cc(OC(C)C)c(OCc3oc4cc(OC(C)C)c(OS(=O)(=O)O)cc4c3C(=O)OCC)cc12`, the IC50 in experiment [1] (read-out: IC50) was found to be 30 µM.
Consider `CCOC(=O)c1c(COc2cc3c(C(=O)OCC)c(CN4CCOCC4)oc3cc2OC)oc2cc(OC)c(OS(=O)(=O)O)cc12`, for which the IC50 in experiment [1] (read-out: IC50) and in experiment [1] (read-out: pIC50 (converted)) was 129 µM in each case.
Regarding `COc1cc2oc(C)c(C(=O)N3CCOCC3)c2cc1OS(=O)(=O)O`, in experiment [1] (read-out: IC50), the IC50 is over 2000 µM.
On the same count and under the same terms, the value for `CCOC(=O)c1c(C)oc2cc(OC)c(OS(=O)(=O)O)cc12` was over 2500 µM.
As for `COCCOC(=O)c1c(C)oc2cc(OC)c(OCc3oc4cc(OC)c(OS(=O)(=O)[O-])cc4c3C(=O)OCCOC)cc12.[Na+]`, the 2aPTT in experiment [3] was over 1000 µM. In addition, the IC50 in experiment [1] (read-out: IC50) stood at 375 µM.
Consider `CCOC(=O)c1c(C)oc2cc(OC(C)C)c(OS(=O)(=O)O)cc12`, for which, in experiment [1] (read-out: IC50), the IC50 stood at 13700 µM.
The same measure, in the same setting: under `COC(=O)c1c(C)oc2cc(OC)c(OS(=O)(=O)O)cc12` stands over 3000 µM.
For the compound `COC(=O)c1c(C)oc2cc(OC)c(OCc3oc4cc(OC)c(OS(=O)(=O)[O-])cc4c3C(=O)OC)cc12.[Na+]`, in experiment [3], the 2aPTT was over 1000 µM. The 2PT in experiment [4] is 850 µM. For the same compound, the results for the IC50 in experiment [1] (read-out: IC50) and in experiment [1] (read-out: pIC50 (converted)) were 37 µM and 37.2 µM, respectively.
With `COc1cc2oc(C)c(C(=O)OC(C)(C)C)c2cc1OS(=O)(=O)[O-].[Na+]`, in experiment [3], the 2aPTT is over 2000 µM. The IC50 in experiment [1] (read-out: IC50) is over 3000 µM.
On to `CCOC(=O)c1c(C)oc2cc(OCOC)c(OS(=O)(=O)[O-])cc12.[Na+]`, for which the 2aPTT in experiment [3] is over 1200 µM. For the same compound, the IC50 in experiment [1] (read-out: IC50) is over 16000 µM.
With `CCOC(=O)c1c(C)oc2cc(OC(=O)N3CCOCC3)c(OS(=O)(=O)O)cc12`, the IC50 in experiment [1] (read-out: IC50) is over 25000 µM.
In the case of `CCOC(=O)c1c(C)oc2cc(OCC)c(OS(=O)(=O)O)cc12`, the results for the IC50 in experiment [1] (read-out: IC50) and in experiment [1] (read-out: pIC50 (converted)) were 20600 µM and 20000 µM, respectively.

Values taken from ChEMBL document CHEMBL1811777, “Rational design of potent, small, synthetic allosteric inhibitors of thrombin” (J Med Chem, 2011).
